Assays:
[1] = melting temperature; fluorescence melt of hairpins on a sequencing array, two-state fit, raised by 9.35 °C to match UV melts; conditions: sodium 0.088 M
In short: (§1)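 Hairpins were imaged by Cy3 fluorescence on a sequenced MiSeq flow cell with annealed Cy3 and quencher oligos, in 50 mM Na-HEPES pH 8.0, 25 mM NaCl, in 2.5 °C steps up to 60 °C. Bootstrapped two-state fits of normalised signals gave melting temperature and folding enthalpy. Four replicates were combined by inverse variance, and fitted temperatures were raised by 9.35 °C to match UV melts.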

[2] = folding enthalpy; higher = less favourable; fluorescence melt of hairpins on a sequencing array, two-state fit; conditions: sodium 0.088 M
In short: as §1

Row | Sequence | Tm [1] | folding enthalpy [2]
1 | GACAGGCGAAAGCCGGTC (((.(((....))).))) | 67.1 °C | -25.9 kcal/mol
2 | GACAGGGCGAAAGCCGTC (((..(((....)))))) | 49.6 °C | -14.1 kcal/mol
3 | GACAGTCCGAAAGGAGTC (((..(((....)))))) | 30.3 °C | -17 kcal/mol
4 | GACAGTGCGAAAGCAGTC (((..(((....)))))) | 40.5 °C | -13.3 kcal/mol
5 | GACAGTGGAAACACCGTC (((.(((....))).))) | 39.6 °C | -24.8 kcal/mol
6 | GACAGTGGAAACGTTGTC ((((..(....)..)))) | 36.2 °C | -20.9 kcal/mol
7 | GACATACGAAAGTACGTC (((.(((....))).))) | 42.5 °C | -27 kcal/mol
8 | GACATGCGAAAGCACGTC (((.(((....))).))) | 52.4 °C | -26.3 kcal/mol
9 | GACATGGGAAACCACGTC (((.(((....))).))) | 38.8 °C | -26.7 kcal/mol
10 | GACATGGGAAACCGTGTC ((((.((....)).)))) | 52.1 °C | -30.9 kcal/mol
11 | GACATTCCGAAAGGAGTC (((..(((....)))))) | 28.6 °C | -12.3 kcal/mol
12 | GACATTGGAAACAATGTC (((((((....))))))) | 56.6 °C | -44.1 kcal/mol
13 | GACCAAGAAATTGGTC ((((((....)))))) | 54.4 °C | -25.9 kcal/mol
14 | GACCACCGAAAGGTGTC (((.(((....)))))) | 47.5 °C | -12.7 kcal/mol
15 | GACCACGAAAGTGAGGTC ((((((....)))..))) | 48.3 °C | -22.8 kcal/mol
16 | GACCACGAAAGTGCTGTC ((((((....)))..))) | 34 °C | -17.2 kcal/mol
17 | GACCACGAAAGTGGGGTC ((((((....)))..))) | 61.2 °C | -13.2 kcal/mol
18 | GACCACGAAAGTGTGGTC ((((((....)))..))) | 55.2 °C | -41 kcal/mol
19 | GACCACGAAAGTGTGTC ((((((....))).))) | 52.9 °C | -27.3 kcal/mol

Row | Sequence | Tm [1] | folding enthalpy [2]
20 | GACCACGGAAACGTAGCC (.(.(((....))).).) | 23.6 °C | -9.48 kcal/mol
21 | GACCACGGAAACGTAGTC (((.(((....))).))) | 37 °C | -22.6 kcal/mol
22 | GACCACGGAAACGTGATC ((.((((....)))).)) | 43.3 °C | -19.9 kcal/mol
23 | GACCAGACGAAAGTCGTC (((..(((....)))))) | 31.7 °C | -12.5 kcal/mol
24 | GACCAGCCGAAAGGCGTC (((..(((....)))))) | 34.5 °C | -7.85 kcal/mol
25 | GACCAGGGAAACCCAGTC (((..((....))..))) | 29.1 °C | -18.4 kcal/mol
26 | GACCAGGGAAACCTGATC ((.((((....)))).)) | 34.8 °C | -22.3 kcal/mol
27 | GACCATACGAAAGTAGTC (((..(((....)))))) | 25.7 °C | -9.93 kcal/mol
28 | GACCATGGAAACATAGTC (((.(((....))).))) | 30.8 °C | -19.8 kcal/mol
29 | GACCATGGAAACGTGGTC (((((.(....).))))) | 52.6 °C | -42.7 kcal/mol
30 | GACCCAGGAAACCAGGTC ((((..(....)..)))) | 34 °C | -24.3 kcal/mol
31 | GACCCAGGAAACTGGGCC (.(((((....))))).) | 47.9 °C | -16.5 kcal/mol
32 | GACCCCCGAAAGGGAGTC (((.(((....))).))) | 54 °C | -28.8 kcal/mol
33 | GACCCCGAAAGGGAGGTC ((((((....)))..))) | 49.4 °C | -21.8 kcal/mol
34 | GACCCCGAAAGGGAGTC ((((((....))).))) | 56.5 °C | -23 kcal/mol
35 | GACCCCGAAAGGGTGTC ((((((....))).))) | 57.6 °C | -26.6 kcal/mol
36 | GACCCTCCGAAAGGAGTC (((..(((....)))))) | 23.4 °C | -7.33 kcal/mol
37 | GACCCTGGAAACAGGGTC (((((((....))))))) | 67.7 °C | -36.9 kcal/mol

Reference: the array DNA melting data of Ke et al. (doi:10.1101/2024.01.08.574731)
